TRPC6 activator: mouse TRPC6 channel activation; Q61143; AID 2550; B-score at 10 µM; hit rate 0.13% among 310,000; HEK293-TRPC6 membrane potential dye fluorescence; stronger effect = higher value;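 active means B-score of the integrated fluorescence ratio above library mean plus 3 SD, and starting fluorescence ratio within library mean plus 5 SD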;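 further: higher score means more depolarization so channel activation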
TRPC4 agonist: opens the mouse TRPC4 cation channel; Q9QUQ5; HEK293 TRPC4beta/mu-opioid, Fluo4 calcium fluorescence; stronger effect = higher value; B-score at 10 µM; hit rate 0.49% among 310,000;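 active means B-score above 5 SD of library B-scores, and initial fluorescence ratio not above library mean plus 5 SD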;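 further: positive B-score marks a calcium rise read as TRPC4 activation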
Target sequence (Q9QUQ5 whole entry, looked up): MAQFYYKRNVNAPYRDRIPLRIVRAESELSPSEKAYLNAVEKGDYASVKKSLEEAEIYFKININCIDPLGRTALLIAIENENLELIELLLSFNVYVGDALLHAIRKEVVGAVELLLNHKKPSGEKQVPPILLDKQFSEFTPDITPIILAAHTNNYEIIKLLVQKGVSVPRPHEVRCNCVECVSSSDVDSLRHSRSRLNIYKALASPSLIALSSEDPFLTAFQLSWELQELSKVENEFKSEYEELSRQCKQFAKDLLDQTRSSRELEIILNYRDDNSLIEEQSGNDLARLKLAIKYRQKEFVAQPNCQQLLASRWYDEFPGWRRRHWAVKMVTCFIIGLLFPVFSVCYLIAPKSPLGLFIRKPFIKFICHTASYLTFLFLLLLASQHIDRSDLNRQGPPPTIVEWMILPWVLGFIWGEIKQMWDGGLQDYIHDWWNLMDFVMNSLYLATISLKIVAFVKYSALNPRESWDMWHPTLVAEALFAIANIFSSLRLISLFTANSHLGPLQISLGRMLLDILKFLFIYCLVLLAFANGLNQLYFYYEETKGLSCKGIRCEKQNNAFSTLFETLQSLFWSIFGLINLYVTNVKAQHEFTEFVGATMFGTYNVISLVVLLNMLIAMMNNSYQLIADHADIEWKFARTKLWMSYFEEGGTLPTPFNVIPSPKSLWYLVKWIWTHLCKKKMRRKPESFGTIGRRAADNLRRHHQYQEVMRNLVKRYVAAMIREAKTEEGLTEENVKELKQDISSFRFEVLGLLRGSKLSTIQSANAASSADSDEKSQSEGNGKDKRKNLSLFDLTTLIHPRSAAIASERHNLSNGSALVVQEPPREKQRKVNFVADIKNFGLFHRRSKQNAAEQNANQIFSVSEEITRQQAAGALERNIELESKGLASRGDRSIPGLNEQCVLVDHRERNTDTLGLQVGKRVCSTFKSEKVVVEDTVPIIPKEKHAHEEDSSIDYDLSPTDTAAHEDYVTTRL
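Assay system – TRPC4beta and mu-opioid receptor HEK293 stable cells · Measured by – Fluo4 fluorescence, kinetic · Schedule – dye loading 45 min room temperature, 110 s kinetic read · Read-out – B-scored integrated calcium fluorescence ratio · Controls – buffer and maximal DAMGO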
FID counter: displaces DNA intercalator in HCV helicase counter-screen | inhibition, % at 7.9 µM | DNA fluorescent intercalator displacement, fluorescence | AID 1845 | hit rate 0.17% among 290,000; in the data active means inhibition above about 37%;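 further: 0% = vehicle and 100% = reference compound; higher means more ethidium bromide displaced from hairpin DNA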
TRPC4 inh: inhibitors of mouse TRPC4 channel; Q9QUQ5; HEK293 TRPC4beta/mu-opioid, DAMGO-evoked Fluo4 calcium flux; stronger effect = lower value; B-score at 10 µM; hit rate 0.39% among 300,000; AID 2247;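 active means B-score over 3 SD under the library average, no early fluorescence shift, positive overall ratio signal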
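Signal: kinetic Fluo4 fluorescence imaging of calcium influx. Material: stable TRPC4beta/mu-opioid receptor HEK293 cells. Probe or stimulus: DAMGO in two steps, submaximal then maximal.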
TRPC6 inh: inhibitors of mouse TRPC6 channel; B-score at 10 µM; HEK293-TRPC6, membrane potential dye, ACh-evoked depolarization; stronger effect = lower value; Q61143; hit rate 1.1% among 310,000;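 active means B-score under library mean minus 3 SD, initial fluorescence not abnormally high, positive integrated signal ratio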;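 further: B-score derived from integrated fluorescence ratio over the kinetic read; more negative B-score means stronger inhibition of depolarization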
TRPC4 PAM: allosterically enhances the mouse TRPC4 cation channel; hit rate 0.42% among 310,000; B-score at 10 µM; Q9QUQ5; HEK293 TRPC4beta/mu-opioid, DAMGO EC20, Fluo-4 Ca2+ flux; stronger effect = higher value;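 active means B-score of calcium response area above 5 SD of library B-scores, with initial fluorescence ratio within 5 SD of library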;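 further: B-score of integrated fluorescence ratio over time as area under calcium response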
TRPC4 sel inh 2: mouse TRPC4 off-target activity of TRPC6 inhibitors, second screen; shares compounds with TRPC6 inh; HEK293 TRPC4/MOR, membrane potential dye fluorescence; channel activated by saturating DAMGO dose; inhibition, % at 10 µM; hit rate 42% among 920;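 active means compounds whose fluorescence signal differed from control wells by over 3 SD, either direction, in both duplicate plates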
TRPC4 spec: mouse TRPC4 off-target activity of TRPC6 inhibitors; HEK293 TRPC4/mu-opioid, membrane potential fluorescence; activity change, negative = inhibition, % at 10 µM; AID 2777; shares compounds with TRPC6 inh; hit rate 61% among 920;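 active means rise or fall in signal beyond 3 SD of buffer-only wells in both replicate plates, either sign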;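 further: integrated kinetic ratio of fluorescence range over baseline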
HEK293 MPD ctr 2-1: parental HEK293 nonspecific activity of TRPC6 inhibitors, second screen; signal change vs control, % at 10 µM; hit rate 31% among 920; shares compounds with TRPC6 inh; parental HEK293 membrane potential dye fluorescence; maximal acetylcholine challenge after compound addition;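 active means membrane potential signal moving either way by over 3 SD of the maximum-effect control, in both duplicate plates, meaning non-specific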
HEK293 MPD ctr-1: checks TRPC6 inhibitor effects in parental HEK293 cells | shares compounds with TRPC6 inh | parental HEK293 membrane potential dye fluorescence | membrane potential signal change, % at 10 µM | hit rate 60% among 920 | AID 2780;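 active means membrane potential signal shifting up or down by more than 3 SD of buffer-only wells, on both duplicate plates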
HEK293 MPD ctr-2: checks TRPC6 modulator effects in parental HEK293 cells. shares compounds with TRPC6 inh. membrane potential dye fluorescence. membrane potential signal change, % at 10 µM. hit rate 51% among 2,400;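 active means membrane potential signal moves up or down beyond 5 SD from buffer-only wells, on both duplicate plates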
HEK293 MPD ctr 2-2: parental HEK293 nonspecific activity of TRPC6 modulators, second screen. shares compounds with TRPC6 inh. membrane potential dye fluorescence; after compound, maximal acetylcholine stimulation. inhibition, % at 10 µM. hit rate 14% among 2,400. AID 488926;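 active means membrane potential signal drops by more than 5 SD from the mean control signal, in both duplicate plates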;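 further: plate controls were acetylcholine ECmax control wells for no effect and buffer only wells for full effect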
TRPC4/MOR mod: selectivity of TRPC6 modulators against mouse TRPC4 | shares compounds with TRPC6 inh | HEK293 TRPC4/mu-opioid, membrane potential fluorescence | percent change from control (negative = decrease, positive = increase), % at 10 µM | hit rate 69% among 2,400;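 active means membrane potential signal moved up or down beyond 5 SD of buffer control wells, in both duplicate plates, actives on both sides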;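 further: plate controls were assay buffer wells for no effect and DAMGO maximal-effect wells for full effect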
TRPC4/MOR inh 2: second check of whether TRPC6 modulators also affect mouse TRPC4 | shares compounds with TRPC6 inh | HEK293 TRPC4/mu-opioid, membrane potential dye fluorescence; stimulated with maximal-effect DAMGO | inhibition, % at 10 µM | hit rate 55% among 2,400;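 active means drop in membrane potential signal beyond 5 SD of the control wells in both duplicate plates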;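 further: TRPC4 counter screen for TRPC6 hits run under conditions tuned for TRPC6 not TRPC4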
TRPC6 inh conf: confirmation of mouse TRPC6 inhibitors. shares compounds with TRPC6 inh. HEK293-TRPC6, membrane potential dye, ACh-evoked depolarization. inhibition, % at 10 µM. hit rate 43% among 3,300. AID 488960;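 active means fluorescence ratio falls more than 5 SD below the full-stimulation control mean, in both duplicate runs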;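 further: integrated fluorescence ratio of peak minus minimum over baseline after agonist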
TRPC6 act conf: mouse TRPC6 activator confirmation. activation, % at 10 µM. shares compounds with TRPC6 inh. HEK293-TRPC6 membrane potential dye fluorescence, FDSS. AID 488961. hit rate 11% among 2,800;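 active means ratio signal rise beyond 5 SD above unstimulated control wells' mean, seen in both duplicate runs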;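 further: plate controls were buffer EC0 wells for no effect and acetylcholine ECmax response for full effect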
* hit, by the source's call; i = inactive; . = no result given. An excerpt weighted towards active compounds, which were near 2.3% of everything screened.

SMILES | TRPC6 activator | TRPC4 agonist | FID counter | TRPC4 inh | TRPC6 inh | TRPC4 PAM | HEK293 MPD ctr-2 | HEK293 MPD ctr 2-2 | TRPC4/MOR mod | TRPC4/MOR inh 2 | TRPC6 inh conf | TRPC6 act conf | others
CCC1CCCCN1CC(O)Cn1c2ccccc2n2c(=O)cc(C)c(C#N)c12 (configuration not stated) | i | i | 9 | i | -7.8* | i | . | . | . | . | 57%* | i | TRPC4 sel inh 2=78%*;TRPC4 spec=i;HEK293 MPD ctr 2-1=i;HEK293 MPD ctr-1=-153%*
O=C(COc1cc2oc(=O)c3c(c2cc1Cl)CCC3)N1C[C@H]2C[C@@H](C1)c1cccc(=O)n1C2 | i | i | -29 | i | i | i | . | . | . | . | . | .
Cc1noc(NS(=O)(=O)c2ccc(NC(=O)Cc3ccc([N+](=O)[O-])cc3)cc2)c1C | i | i | -16 | i | i | i | . | . | . | . | . | .
Cc1ccc(CCNC(=O)C2CCCN(S(=O)(=O)c3cccc4nsnc34)C2)cc1 (configuration not stated) | i | i | -1 | i | -6* | i | i | i | i | i | i | i
CCCc1ccc(-c2cc(C(=O)N3CCN(c4ccccn4)CC3)c3ccccc3n2)cc1 | i | i | -41 | i | i | i | . | . | . | . | . | .
Cc1ccc(C2(O)CN(c3ccccc3C)C3=[N+]2CCS3)cc1 (configuration not stated) | i | 106* | 6 | i | i | i | . | . | . | . | . | .
COc1ccc(Cn2c(-c3ccc(C)cc3)c[n+]3ccccc23)cc1 | i | i | 4 | i | -6.2* | i | -232%* | i | -30%* | 48%* | 46%* | i
COC(=O)c1ccccc1NC(=O)COC(=O)C1CCCCC1 | i | i | -18 | i | -5* | i | 142%* | i | 31%* | i | 41%* | .
Cc1ccc(NS(=O)(=O)c2ccc(N3CCN(c4ccc(O)cc4)CC3)c([N+](=O)[O-])c2)c(C)c1 | i | i | 20 | i | i | 26* | . | . | . | . | . | .
Cc1cccn2c(=O)c3cc(C(=O)NCc4ccco4)c(=N)n(CCc4ccccc4)c3nc12 | . | . | -13 | . | . | . | . | . | . | . | . | .
Cc1cc(C)cc(OCC(=O)OCC(=O)N2CCc3ccccc32)c1 | i | i | . | i | i | i | . | . | . | . | . | .
CN(C)C(CNC(=O)Cc1cccc(C(F)(F)F)c1)c1ccccc1 (configuration not stated) | i | 161* | 12 | -7* | i | i | . | . | . | . | . | .
OC(CCN1CCOCC1)(c1ccc(Cl)cc1)C1CCCCC1 (configuration not stated) | i | i | 16 | i | -5.7* | i | 149%* | i | 26%* | 45%* | 44%* | i
COc1ccccc1CNCc1ccc(OC)c2ccccc12 | i | i | . | -7* | -6.2* | i | 265%* | i | 64%* | 70%* | 52%* | .
COc1ccc(CCn2c(=N)c(C(=O)NC3CCCC3)cc3c(=O)n4ccccc4nc32)cc1OC | i | i | 8 | i | -5.2* | i | -154%* | i | -33%* | 52%* | 42%* | i
COc1ccc2sc(N(CCCN(C)C)C(=O)c3nc4ccccc4s3)nc2c1 | i | i | 4 | i | i | i | . | . | . | . | . | .
Nc1ccc(C(=O)N/N=C2\CCCc3c2[nH]c2ccccc32)cc1 | i | i | -6 | i | i | i | . | . | . | . | . | .
Cc1cc([N+](=O)[O-])nn1Cc1noc(C(=O)NCCCn2ccnc2)n1 | i | i | 2 | i | i | i | . | . | . | . | . | .
CCN1CCN(c2nc3c(C)cccn3c(=O)c2/C=C(\C#N)C(=O)NCCOC)CC1 | i | i | 1 | i | -5.5* | i | -278%* | i | -52%* | i | i | i
CCCOC(=O)C1=C(C)N(C)C(=O)NC1c1cc2c(cc1[N+](=O)[O-])OCO2 (configuration not stated) | i | i | -10 | i | i | i | . | . | . | . | . | .
NCCOc1ccccc1-c1ccccc1 | i | i | 14 | i | i | i | . | . | . | . | . | .
CCN(CC(=O)NCC(=O)Nc1ccc(Br)cc1C)Cc1ccccc1 | i | i | . | i | i | i | . | . | . | . | . | .
COC(=O)c1ccc(NC(=O)CC2C(=O)N(c3ccc(C)cc3)C(=O)N2CC(C)C)cc1 (configuration not stated) | i | i | -12 | i | i | i | . | . | . | . | . | .
CC(C)CNC(=S)N1CCN(c2nc3ccccc3s2)CC1 | i | i | -4 | i | i | i | . | . | . | . | . | .
COc1ccccc1C1C2=C(CCCC2=O)N(CC(=O)O)C2=C1C(=O)CCC2 | i | i | -4 | i | i | i | . | . | . | . | . | .
CC(C)N(Cc1nccn1C)C(=O)c1cc(COc2ccc(F)cc2Cl)on1 | i | i | -7 | i | i | i | . | . | . | . | . | .
COc1ccc(NC(=O)CN(C)C(=O)c2cccc(NS(=O)(=O)c3ccc(Br)cc3)c2)cc1 | i | i | . | i | i | i | . | . | . | . | . | .

Screens as filed in PubChem.
